Measured values taken from ChEMBL document CHEMBL1137811, “Four new bromotryptamine derivatives from the marine bryozoan Flustra foliacea” (J Nat Prod, 2002).
Calls of active or inactive are those of the source.

Assays:
Type in all cases: cell-based
Details in all cases: Oocyte
[1] = biological target: Potassium voltage-gated channel subfamily A member 4 (Rattus norvegicus) (UniProt P15385); assay: Blockade of voltage-activated rat Kv1.4 potassium channel expressed in Xenopus laevis oocytes assessed as effect on evoked current upto 10 uM by two-electrode voltage clamp method
Outline: (§1)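 Channels expressed in Xenopus laevis oocytes from injected cRNA (rat Kv1.1, rat Kv1.4 or rat brain type II Na channel), incubated 1-5 days. Vitelline membrane removed. Two-electrode voltage clamp, whole-cell currents; 2 M KCl electrodes, 0.6-1.0 MΩ. Filtered 1 kHz, sampled 4 kHz, P/n leak subtraction. Bath: frog Ringer's, pH 7.2. Compounds from DMSO stock, final up to 10 μM in bath; DMSO-only control.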

[2] = biological target: Potassium voltage-gated channel subfamily A member 1 (Rattus norvegicus) (UniProt P10499); assay: Blockade of voltage-activated rat Kv1.1 potassium channel expressed in Xenopus laevis oocytes assessed as effect on evoked current upto 10 uM by two-electrode voltage clamp method; outline: as §1
[3] = biological target: Sodium channel protein type 2 subunit alpha (Rattus norvegicus) (UniProt P04775); assay: Blockade of voltage-activated rat brain Nav1.2 sodium channel type 2 channel expressed in Xenopus laevis oocytes assessed as effect on evoked current by two-electrode voltage clamp method; outline: as §1

Measured: Activity

Sequence of Potassium voltage-gated channel subfamily A member 4 (Rattus norvegicus) (P15385 whole entry): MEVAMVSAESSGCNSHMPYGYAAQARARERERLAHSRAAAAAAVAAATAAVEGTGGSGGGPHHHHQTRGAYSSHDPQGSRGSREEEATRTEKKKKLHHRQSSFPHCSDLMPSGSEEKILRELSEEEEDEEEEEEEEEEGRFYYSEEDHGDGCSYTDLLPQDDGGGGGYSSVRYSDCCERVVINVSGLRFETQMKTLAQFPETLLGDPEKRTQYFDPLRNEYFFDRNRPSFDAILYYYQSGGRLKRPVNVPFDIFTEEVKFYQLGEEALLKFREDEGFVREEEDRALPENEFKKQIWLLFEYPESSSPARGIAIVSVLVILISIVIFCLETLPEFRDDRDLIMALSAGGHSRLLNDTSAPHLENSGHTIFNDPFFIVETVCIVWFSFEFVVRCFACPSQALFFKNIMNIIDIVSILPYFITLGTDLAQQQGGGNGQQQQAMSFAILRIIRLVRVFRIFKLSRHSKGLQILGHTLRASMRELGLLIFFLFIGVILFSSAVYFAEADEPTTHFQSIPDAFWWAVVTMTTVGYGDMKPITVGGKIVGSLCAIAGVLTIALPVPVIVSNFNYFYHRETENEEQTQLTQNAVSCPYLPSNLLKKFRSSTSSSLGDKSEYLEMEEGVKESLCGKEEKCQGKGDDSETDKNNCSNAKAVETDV
Sequence of Sodium channel protein type 2 subunit alpha (Rattus norvegicus) (P04775 whole entry, looked up): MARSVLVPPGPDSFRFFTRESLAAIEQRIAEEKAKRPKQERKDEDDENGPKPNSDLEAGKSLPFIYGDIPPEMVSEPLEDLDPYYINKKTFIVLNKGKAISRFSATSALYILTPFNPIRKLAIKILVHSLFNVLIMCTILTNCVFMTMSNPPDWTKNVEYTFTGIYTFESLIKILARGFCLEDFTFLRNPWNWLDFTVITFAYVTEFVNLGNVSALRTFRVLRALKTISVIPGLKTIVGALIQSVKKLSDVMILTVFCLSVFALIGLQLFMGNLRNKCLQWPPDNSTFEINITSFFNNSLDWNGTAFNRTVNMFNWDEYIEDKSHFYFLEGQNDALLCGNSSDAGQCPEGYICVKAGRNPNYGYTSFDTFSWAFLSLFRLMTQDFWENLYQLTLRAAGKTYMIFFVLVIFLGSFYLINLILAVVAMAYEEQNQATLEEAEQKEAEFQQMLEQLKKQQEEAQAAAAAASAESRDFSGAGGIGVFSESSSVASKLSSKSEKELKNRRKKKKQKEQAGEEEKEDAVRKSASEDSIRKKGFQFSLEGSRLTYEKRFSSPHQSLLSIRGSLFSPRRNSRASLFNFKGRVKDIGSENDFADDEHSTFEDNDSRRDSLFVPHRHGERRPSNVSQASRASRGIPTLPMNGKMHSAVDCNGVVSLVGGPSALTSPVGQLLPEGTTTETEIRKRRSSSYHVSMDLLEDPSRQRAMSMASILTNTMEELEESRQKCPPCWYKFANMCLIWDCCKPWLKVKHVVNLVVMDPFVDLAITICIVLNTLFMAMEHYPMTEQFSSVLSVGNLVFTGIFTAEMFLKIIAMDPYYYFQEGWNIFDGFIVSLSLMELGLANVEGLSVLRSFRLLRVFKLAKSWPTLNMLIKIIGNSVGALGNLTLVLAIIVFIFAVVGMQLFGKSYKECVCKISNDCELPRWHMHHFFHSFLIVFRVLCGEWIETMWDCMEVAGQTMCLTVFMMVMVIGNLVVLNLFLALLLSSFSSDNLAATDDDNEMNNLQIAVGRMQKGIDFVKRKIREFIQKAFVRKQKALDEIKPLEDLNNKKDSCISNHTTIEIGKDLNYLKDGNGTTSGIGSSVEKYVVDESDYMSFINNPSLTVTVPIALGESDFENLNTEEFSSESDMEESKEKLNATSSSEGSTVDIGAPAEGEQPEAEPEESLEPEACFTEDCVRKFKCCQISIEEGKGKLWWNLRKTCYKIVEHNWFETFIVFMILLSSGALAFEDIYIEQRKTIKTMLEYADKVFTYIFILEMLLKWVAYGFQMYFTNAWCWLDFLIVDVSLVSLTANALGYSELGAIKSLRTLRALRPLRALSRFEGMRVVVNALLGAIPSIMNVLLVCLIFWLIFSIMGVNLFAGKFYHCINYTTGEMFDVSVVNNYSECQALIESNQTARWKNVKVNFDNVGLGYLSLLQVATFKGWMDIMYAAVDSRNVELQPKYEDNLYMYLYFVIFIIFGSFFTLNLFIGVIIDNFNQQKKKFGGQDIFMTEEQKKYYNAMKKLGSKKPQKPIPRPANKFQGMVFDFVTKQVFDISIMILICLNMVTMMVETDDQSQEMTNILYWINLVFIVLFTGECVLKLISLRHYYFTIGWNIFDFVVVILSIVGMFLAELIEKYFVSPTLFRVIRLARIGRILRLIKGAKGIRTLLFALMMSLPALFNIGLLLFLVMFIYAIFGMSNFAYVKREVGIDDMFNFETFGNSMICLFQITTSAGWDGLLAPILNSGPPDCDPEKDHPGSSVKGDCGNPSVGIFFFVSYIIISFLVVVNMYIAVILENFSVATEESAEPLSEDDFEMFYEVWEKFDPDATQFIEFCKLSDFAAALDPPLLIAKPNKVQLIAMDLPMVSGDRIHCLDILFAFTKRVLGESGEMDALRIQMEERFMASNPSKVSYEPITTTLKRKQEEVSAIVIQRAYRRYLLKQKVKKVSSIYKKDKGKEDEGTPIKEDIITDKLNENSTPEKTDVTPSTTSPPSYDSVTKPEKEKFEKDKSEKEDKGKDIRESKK
Sequence of Potassium voltage-gated channel subfamily A member 1 (Rattus norvegicus) (P10499 whole entry): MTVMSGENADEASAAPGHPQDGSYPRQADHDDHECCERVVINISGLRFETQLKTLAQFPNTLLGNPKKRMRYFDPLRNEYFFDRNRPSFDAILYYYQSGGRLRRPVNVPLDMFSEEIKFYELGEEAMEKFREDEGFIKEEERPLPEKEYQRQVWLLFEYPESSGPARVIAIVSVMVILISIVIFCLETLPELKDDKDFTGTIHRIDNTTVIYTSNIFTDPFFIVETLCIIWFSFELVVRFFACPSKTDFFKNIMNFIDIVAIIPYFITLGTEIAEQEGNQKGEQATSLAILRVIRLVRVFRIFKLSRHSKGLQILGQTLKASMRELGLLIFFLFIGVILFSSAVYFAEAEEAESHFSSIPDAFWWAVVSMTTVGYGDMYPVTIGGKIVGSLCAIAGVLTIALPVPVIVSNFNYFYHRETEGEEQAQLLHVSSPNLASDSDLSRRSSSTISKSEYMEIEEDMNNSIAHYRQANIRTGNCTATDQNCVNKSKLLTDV

C=CC(C)(C)[C@@]12CCN(C)C1=Nc1cc(Br)ccc12
inactive: [1] | [2] | [3]

C=CC(C)(C)[C@@]12CCN(C)[C@@H]1N(CC=C(C)C)c1cc(Br)ccc12
inactive: [1] | [2] | [3]

C=CC(C)(C)[C@@]12CCN(C)[C@@H]1Nc1cc(Br)ccc12
inactive: [1] | [2] | [3]

C=CC(C)(C)c1[nH]c2cc(Br)ccc2c1CCNC
inactive: [1] | [2] | [3]
